From PMC7810150 (Journal of medicinal chemistry, 2020)
Read-outs that look alike come from different tables or passages of the source. Marks after values point to notes of the source that are not given here.

Assays:
TC32 Ewing sarcoma cells [1] = experiment: 72 h growth inhibition; assay type: cell-based
[2] = tested on: Sp1, VEGFA and BCL-2 mRNA; experiment: Target gene mRNA expression by qRT-PCR in PC3 cells; assay type: cell-based; settings: 6 h treatment
In short: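 PC3 cells, 300,000/well, were washed with DPBS at ~75% confluence (48–72 h). They were treated 6 h with test compound at 0, 100, 300, 1000 nM or mithramycin at 0, 30, 100, 300 nM. Cells were harvested by trypsin; RNA was isolated and cDNA made. qRT-PCR expression was calculated relative to GAPDH (ΔΔCt). Error bars are SEM of at least two biological replicates.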

EWS-FLI1 = EWS-FLI1 (Homo sapiens, UniProt Q01543+Q01844); settings: 10 μM, 6 h incubation, TC32 cells; DMSO control 48.9 °C
TC32 tumors = experiment: TC32 cell line xenograft efficacy in nu/nu mice; assay type: in vivo; settings: for effect on survival (and tumor volume) / median survival: q3dx8 IV, MTMox32E […] mg/kg, MTM 1 mg/kg; for median survival: vehicle 22 days
In short: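 TC32 cells in 1:1 RPMI (no FBS)/Matrigel, 1.0 × 10^6 cells per 100 μL, injected subcutaneously into the flank of female athymic nu/nu mice. Mice with tumors of at least 50 mm3 (14–28 days post implantation) were randomized. Dosing was IV bolus in 5% Kolliphor EL/2% DMSO/93% saline. Tumor volume was measured every 3 days, with euthanasia at 20 mm tumor length. Tumor volume was compared at day 16 by one-way ANOVA; survival by log-rank (Holm-Sidak).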

EWS-FLI1 mRNA = experiment: Target gene mRNA expression by qRT-PCR in TC32 cells; assay type: cell-based; settings: 6 h incubation
In short: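 TC32 cells, 300,000/well, were DPBS-washed at ~75% confluence (48–72 h). They were exposed 6 h to test compound at 0, 30, 100, 300 nM or mithramycin at 0, 10, 30, 100 nM. After trypsin collection, RNA was isolated and reverse-transcribed. mRNA was quantified by qRT-PCR relative to GAPDH (ΔΔCt). SEM is from at least two biological replicates.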

EWS-FLI1 and Sp1 mRNA = experiment: TC32 xenograft tumor tissue mRNA analysis; assay type: in vivo, mice; settings: tumors collected 6 h after the sixth dose, n = 3/group
In short: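 Three mice per group were taken from the q3dx8 IV xenograft study. Tumors were resected 6 h after the 6th dose, rinsed in sterile PBS, snap-frozen in liquid nitrogen and stored at −80 °C. Tissue was cut semifrozen and ground under liquid nitrogen. Total RNA was extracted in RLT lysis buffer with a silica-column kit.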

[3] = tested on: EWS-FLI1 and NR0B1 protein; settings: TC32 cells, 24 h, 10, 30 and 300 nM
[4] = tested on: EWS-FLI1 transcriptional activity (NR0B1 promoter); settings: read-out: EC50 in a similar reporter cell line; cited from earlier work
[5] = tested on: EWS-FLI1 transcriptional activity (NR0B1 promoter); experiment: Luciferase reporter assay, NR0B1 promoter, in TC32 cells; assay type: cell-based; settings: read-out: EC50, NR0B1-mediated luciferase expression; 12 h incubation
CMV promoter = settings: cited from earlier work
PC3 prostate cells = settings: read-out: PC3 GI50, 72 h; cited from earlier work
TC32 Ewing sarcoma cells [6] = settings: 72 h; cited from earlier work
[7] = estimated from literature data, cited from earlier work

(E)-3-(2′-{2-[(Methyl l-Phenylalanyl-l-tryptophanate)amino]-2-oxoethoxy}imino) MTM [MTMox32E]
TC32 GI50 (TC32 Ewing sarcoma cells [1]): 79 nM | Sp1, VEGFA and BCL-2 mRNA [2]: minimally affected Sp1, VEGFA, and BCL-2 | Tagg of EWS-FLI1 (EWS-FLI1): 51.7 °C | effect on survival (and tumor volume) (TC32 tumors): significant in comparison to control (p = 0.0001) and MTM (p = 0.0385) | median survival (TC32 tumors): 38 days | effect on survival (TC32 tumors; qMWFx2, 14 mg/kg): statistically significant improvement in survival over vehicle control group | EWS-FLI1 mRNA levels (EWS-FLI1 mRNA): decreased EWS-FL1 mRNA levels in a concentration-dependent manner | EWS-FLI1 and Sp1 mRNA levels in tumor (EWS-FLI1 and Sp1 mRNA): reduced mRNA levels of both EWS-FLI1 (p = 0.002) and Sp1 (p = 0.04) | EWS-FLI1 protein levels [3]: did not affect the protein levels of EWS-FLI1 | NR0B1 protein expression [3]: greatly diminished the expression of NR0B1

mithramycin A [MTM]
Sp1, VEGFA and BCL-2 mRNA [2]: minimally affected Sp1, VEGFA, and BCL-2 | EC50 [4]: 5 to 100 nM | EC50 [5]: 68 nM | effect on cells expressing luciferase under the control of a CMV promoter (CMV promoter): had no effect | effect on survival (and tumor volume) (TC32 tumors): not statistically different than the control group | median survival (TC32 tumors): 31 days | GI50 (PC3 prostate cells): 83 nM | EWS-FLI1 mRNA levels (EWS-FLI1 mRNA): decreased EWS-FL1 mRNA levels in a concentration-dependent manner | EWS-FLI1 and Sp1 mRNA levels in tumor (EWS-FLI1 and Sp1 mRNA): reduced Sp1 mRNA levels (p = 0.003), but not EWS-FLI1 | TC32 GI50 (TC32 Ewing sarcoma cells [6]): 32 nM

CO[C@@H]([C@@H]1Cc2cc3cc(O[C@H]4CC(O[C@H]5CC(O)[C@H](O)C(C)O5)[C@H](O)C(C)O4)c(C)c(O)c3c(O)c2C(=O)[C@H]1O[C@H]1CC(O[C@H]2CC(O[C@H]3CC(O)[C@H](O)C(C)O3)[C@@H](O)C(C)O2)[C@H](O)C(C)O1)[C@@H](O)C(C)=O (some centres unmarked) [EC-8042]
clearance (CL/F) ([7]; IP, 24 mg/kg, CL/F): 7197^b mL/h/kg | dose-normalized systemic exposure (AUC/D) ([7]; IP, 24 mg/kg): 202 kg·ng·h/mL/mg | volume of distribution (Vd) ([7]; IP, 24 mg/kg): 11259 mL/kg

CO[C@@H]([C@@H]1Cc2cc3cc(O[C@H]4C[C@@H](O[C@H]5C[C@@H](O)[C@H](O)[C@@H](C)O5)[C@H](O)[C@@H](C)O4)c(C)c(O)c3c(O)c2C(=O)[C@H]1O[C@H]1C[C@@H](O[C@H]2C[C@@H](O[C@H]3C[C@](C)(O)[C@H](O)[C@@H](C)O3)[C@@H](O)[C@@H](C)O2)[C@H](O)[C@@H](C)O1)[C@@H](O)C(C)=O [MTM SK]
clearance (CL) ([7]; IV, 18 mg/kg): 2590 mL/h/kg | dose-normalized systemic exposure (AUC/D) ([7]; IV, 18 mg/kg): 386 kg·ng·h/mL/mg | volume of distribution (Vd) ([7]; IV, 18 mg/kg): 857 mL/kg
